Columns and labels:
[1] = system: MDA-MB-435; assay: Growth inhibition of human MDA-MB-435 cells after 48 hrs by sulforhodamine B assay; assay type: functional; details: MDA-MB-435, 48 h
Method in brief: (§1)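 Cells were plated at 5000–40,000 cells/well, depending on doubling time, and preincubated 24 h at 37 °C in 5% CO2. Time-zero plates were TCA-fixed at drug addition. Compounds were dissolved in DMSO and tested at five concentrations (10-fold or ½-log dilutions) for 48 h. Cells were fixed with cold TCA, stained with 0.4% sulforhodamine B and read at 515 nm. GI50 was taken as the concentration giving 50% growth.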

[2] = system: SK-OV-3; assay: Growth inhibition of human SKOV3 cells after 48 hrs by sulforhodamine B assay; assay type: functional; details: SK-OV-3, 48 h; method in brief: as §1
[3] = system: OVCAR-4; assay: Growth inhibition of human OVCAR4 cells after 48 hrs by sulforhodamine B assay; assay type: functional; details: OVCAR-4, 48 h; method in brief: as §1
[4] = system: OVCAR-8; assay: Growth inhibition of human OVCAR8 cells after 48 hrs by sulforhodamine B assay; assay type: functional; details: OVCAR-8, 48 h; method in brief: as §1
[5] = system: MDA-N; assay: Growth inhibition of human MDA-N cells after 48 hrs by sulforhodamine B assay; assay type: functional; method in brief: as §1
[6] = system: Rattus norvegicus; assay: Antiestrogenic activity in Sprague-Dawley rat assessed as reduction in estradiol induced uterine weight upto 0.06 ug, po after 8 days; assay type: functional; parameters: scale not given: the % may be the effect or the level left
Method in brief: (§2)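 Immature ovariectomized female Sprague-Dawley rats (~55 g), groups of 12. Estradiol 0.03–0.05 given s.c. daily for 7 days, with test compound or letrozole reference at various doses up to 0.06 per animal, given orally in 0.5% carboxymethylcellulose. Controls received estradiol alone. Uterine weights were taken on day 8 and group means expressed as % reduction versus estradiol-only controls. Potency was taken relative to letrozole.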

[7] = system: OVCAR-5; assay: Growth inhibition of human OVCAR5 cells after 48 hrs by sulforhodamine B assay; assay type: functional; details: OVCAR-5, 48 h; method in brief: as §1
[8] = system: MCF7; assay: Growth inhibition of human MCF7 cells after 48 hrs by sulforhodamine B assay; assay type: functional; details: MCF7, 48 h; method in brief: as §1
[9] = system: IGROV-1; assay: Growth inhibition of human IGROV1 cells after 48 hrs by sulforhodamine B assay; assay type: functional; details: IGROV-1, 48 h; method in brief: as §1
[10] = system: MDA-MB-231; assay: Growth inhibition of human MDA-MB-231cells after 48 hrs by sulforhodamine B assay; assay type: functional; details: MDA-MB-231, 48 h; method in brief: as §1
[11] = Growth inhibition of human Hs 578T cells after 48 hrs by sulforhodamine B assay; assay type: functional; method in brief: as §1
[12] = system: T47D; assay: Growth inhibition of human T47D cells after 48 hrs by sulforhodamine B assay; assay type: functional; method in brief: as §1
[13] = system: NCI/ADR-RES; assay: Growth inhibition of human NCI/ADR-RES cells after 48 hrs by sulforhodamine B assay; assay type: functional; method in brief: as §1
[14] = system: OVCAR-3; assay: Growth inhibition of human OVCAR3 cells after 48 hrs by sulforhodamine B assay; assay type: functional; details: OVCAR-3, 48 h; method in brief: as §1
[15] = Acute toxicity in mouse after 24 hrs; assay type: organism-based; details: in vivo
Method in brief: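 Adult mice of both sexes, acclimatized 1 week (12 h light/dark, 21–23 °C), fasted 12 h before dosing. 30 mice in 6 groups of 5 each got a single oral gavage dose, at different dose levels, of a fine-powder aqueous suspension. LD50 was determined, with values as group means of five mice.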

[16] = system: BT-549; assay: Growth inhibition of human BT549 cells after 48 hrs by sulforhodamine B assay; assay type: functional; details: BT-549, 48 h; method in brief: as §1
[17] = system: Rattus norvegicus; assay: Antiestrogenic activity in Sprague-Dawley rat assessed as reduction in estradiol induced uterine weight 0.06 ug, po after 8 days relative to letrozole; assay type: functional; method in brief: as §2

Compound | GI50 [1] [µM] | GI50 [2] [µM] | GI50 [3] [µM] | GI50 [4] [µM] | GI50 [5] [µM] | Activity [6] [%] | GI50 [7] [µM] | GI50 [8] [µM] | GI50 [9] [µM] | GI50 [10] [µM] | GI50 [11] [µM] | GI50 [12] [µM] | GI50 [13] [µM] | GI50 [14] [µM] | LD50 at 24 h [15] [mg/kg] | GI50 [16] [µM] | potency ratio vs letrozole [17]
N#Cc1c(C(=O)/C=C/N2CCOCC2)nn(-c2ccccc2)c1-c1ccccc1 | > 100 | 33.8 | 62.8 | > 100 | 38.4 | 43.43 | 90.8 | 5.49 | 88 | > 100 | > 100 | > 100 | > 100 | 21.5 | 463 | 41.4 | 2
CC(=O)c1nn(-c2ccccc2)cc1C(=O)c1nn(-c2ccccc2)c(-c2ccccc2)c1C#N | > 100 | 39.8 | 69.8 | 62.8 | 0.077 | 32.45 | 34.8 | 25.7 | 96.8 | > 100 | 6.46 | 36.8 | > 100 | 66.8 | 324 | > 100 | 1.49
N#Cc1ccc(C(c2ccc(C#N)cc2)n2cncn2)cc1 [LETROZOLE] | 0.067 | 1.09 | 0.88 | 4.5 | 1.61 | 21.65 | 1.62 | 0.7 | 0.095 | 0.15 | 2.17 | 0.44 | 1.16 | 5.87 | 253 | 0.89 | 1

Source: ChEMBL document CHEMBL1629506, “Design, synthesis and structure-activity relationship study of novel pyrazole-based heterocycles as potential antitumor agents” (Eur J Med Chem, 2010)
